# Results of several laboratories.
# Protocols differ between the studies behind these lines.
# Read-out: cell growth or viability
SMILES,cell line,method,time,IC50
Cc1cccc(Nc2ccccc2C(=O)O)c1C,mouse Peritoneal macrophage,crystal violet,72 h,> 200000 nM
CC(C)[C@H](N)C(=O)N1CCC[C@H]1B(O)O,Kasumi 1,ATP luminescence,48 h,> 60000 nM
O=c1[nH]cc(F)c(=O)[nH]1,MGC-803,MTT,48 h,39000 nM
Nc1ccn([C@@H]2O[C@H](CO)[C@@H](O)C2(F)F)c(=O)n1,143B,resazurin,72 h,8.9 nM
O=C(O)c1cc(O)c(O)c(O)c1,PC-12,MTT,,> 100000 nM
COc1cccc2c1C(=O)c1c(O)c3c(c(O)c1C2=O)C[C@@](O)(C(=O)CO)C[C@@H]3O[C@H]1C[C@H](N)[C@H](O)[C@H](C)O1,ECa-109,MTT,48 h,170 nM
C#C[C@@]1(O)[C@@H](CO)O[C@@H](n2ccc(N)nc2=O)[C@@H]1O,FM3A/0,MTT,72 h,1.6 nM
C[C@@H]1CCO[C@H]2Cn3cc(C(=O)NCc4ccc(F)cc4F)c(=O)c(O)c3C(=O)N12,COS-7,ATP luminescence,,360000 nM
CC(C)C[C@H](NC(=O)[C@H](Cc1ccccc1)NC(=O)c1cnccn1)B(O)O,NCI-N87,ATP luminescence,,9.1 nM
CC1=C(O)C(=O)C=C2C1=CC=C1[C@@]2(C)CC[C@@]2(C)[C@@H]3C[C@](C)(C(=O)OCCCO)CC[C@]3(C)CC[C@]12C,MGC-803,MTT,48 h,290 nM
C#C[C@@]1(O)[C@@H](COP(=O)(O)OC[C@H]2O[C@@H](n3cc(F)c(=O)[nH]c3=O)C[C@@H]2O)O[C@@H](n2ccc(N)nc2=O)[C@@H]1O,FM3A/0,MTT,72 h,2.2 nM
CC1=C(O)C(=O)C=C2C1=CC=C1[C@@]2(C)CC[C@@]2(C)[C@@H]3C[C@](C)(C(=O)OCCCOc4ccccc4)CC[C@]3(C)CC[C@]12C,MGC-803,MTT,48 h,460 nM
CC[C@H](C)C(=O)O[C@H]1C[C@H](O)C=C2C=C[C@H](C)[C@H](CC[C@@H](O)C[C@@H](O)CC(=O)O)[C@H]21,SW480,SRB,72 h,> 200 µg/mL
CC1=C(O)C(=O)C=C2C1=CC=C1[C@@]2(C)CC[C@@]2(C)[C@@H]3C[C@](C)(C(=O)OCCCCCCCCO)CC[C@]3(C)CC[C@]12C,MGC-803,MTT,48 h,380 nM
O=C(Nc1ccc(Cl)cc1)c1ccc([N+](=O)[O-])o1,NCI-H2030,resazurin,96 h,1120 nM
CC1=C(O)C(=O)C=C2C1=CC=C1[C@@]2(C)CC[C@@]2(C)[C@@H]3C[C@](C)(C(=O)OCCCN4C(=O)C5C=CC=CC5C4=O)CC[C@]3(C)CC[C@]12C (stereo partly drawn),MGC-803,MTT,48 h,390 nM
Cc1nnc(C(=O)NC(C)(C)c2nc(C(=O)NCc3ccc(F)cc3)c(O)c(=O)n2C)o1,COS-7,ATP luminescence,,36400 nM
COCCCOC(=O)[C@]1(C)CC[C@]2(C)CC[C@]3(C)C4=CC=C5C(=CC(=O)C(O)=C5C)[C@]4(C)CC[C@@]3(C)[C@@H]2C1,MGC-803,MTT,48 h,400 nM
CC(=O)O[C@@]12CO[C@@H]1C[C@H](O)[C@@]1(C)C(=O)[C@H](O)C3=C(C)[C@@H](OC(=O)[C@H](O)[C@@H](NC(=O)OC(C)(C)C)c4ccccc4)C[C@@](O)([C@@H](OC(=O)c4ccccc4)[C@H]21)C3(C)C,PC-12,MTT,,280 µg/mL
CC1=C(O)C(=O)C=C2C1=CC=C1[C@@]2(C)CC[C@@]2(C)[C@@H]3C[C@](C)(C(=O)OCCCCCCO)CC[C@]3(C)CC[C@]12C,MGC-803,MTT,48 h,390 nM
Cc1cnc(-c2ccc(-c3ccc(NC(=O)Nc4c(F)cc(F)cc4F)cc3F)c3c2C(=O)NC3)[nH]1,Kasumi 1,,,22 nM
